In the library only some 1.4% were active in any assay of this set; here they are far more common.
PKA-R2B act = activators of human PKA-R2B complex. P22694+P31323. PKA-R2B holoenzyme dissociation, Cy5-IP20 fluorescence polarization; R2B truncated from residue 108, S112A mutant; 0% DMSO only, 100% 113 µM cGMP. activation, % at 11.4 µM. hit rate 0.079% among 340,000. AID 504700;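 active means activation above a cutoff set at the mean over all compounds plus 3 SD, cut at about 18% in these data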;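 further: higher means more holoenzyme dissociation and a rise in polarization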
Target sequence (P31323 whole entry, looked up, other chains not shown, the tested form may be a part): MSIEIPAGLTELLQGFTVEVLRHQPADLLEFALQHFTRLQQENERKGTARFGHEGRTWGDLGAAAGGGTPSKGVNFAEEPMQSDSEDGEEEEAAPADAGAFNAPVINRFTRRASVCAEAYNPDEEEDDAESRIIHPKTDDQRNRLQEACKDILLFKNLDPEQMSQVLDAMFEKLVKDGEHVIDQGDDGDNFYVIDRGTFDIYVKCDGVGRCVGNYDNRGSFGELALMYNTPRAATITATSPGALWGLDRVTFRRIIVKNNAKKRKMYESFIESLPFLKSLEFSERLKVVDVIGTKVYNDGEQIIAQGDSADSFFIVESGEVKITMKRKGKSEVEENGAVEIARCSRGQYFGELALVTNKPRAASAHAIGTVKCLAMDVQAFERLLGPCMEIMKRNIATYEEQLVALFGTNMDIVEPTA
SR-BI DiI inh = mouse SR-BI HDL lipid transfer inhibition; ldlA[mSR-BI] CHO cells, DiI-HDL uptake fluorescence, 3 h; inhibition, % at 12.5 µM; hit rate 0.96% among 320,000; Q61009;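 active means mean replicate inhibition of at least 70% and a set share of replicates each scoring 70 or more; inconclusive means meets just one of the two criteria; inactive means fails both criteria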
SR-BI DiI-HDL act = enhances SR-BI lipid uptake from DiI-HDL. CHO ldlA[mSR-BI] cells, DiI-HDL uptake fluorescence, 3 h; 100 = double the neutral-control signal. AID 504775. hit rate 0.096% among 320,000. activation, % at 12.5 µM;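 active means mean replicate activation of at least 60% and every replicate at or above 60%; inconclusive means mean or all-replicate condition met, but not both; inactive means mean below 60% and not all replicates reaching 60%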
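system = CHO ldlA[mSR-BI] cells, LDL receptor-null, SR-BI overexpressing | medium = Ham's F12 with 0.5% BSA, HEPES 25 mM, pH 7.4 | probe or stimulus = DiI-HDL 10 µg/mL | compound dosing = single-point compound dose | incubation = compound exposure 3 h, 37 °C | technique = DiI fluorescence, bottom read | read-out = cell-associated DiI fluorescence as measure of HDL uptake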
Vif inh = blocks HIV Vif function. HEK293T cells, Vif self-association by quenched fluorescence, imaging, 24 h. inhibition, % at 7.49 µM. hit rate 0.35% among 340,000. AID 602346; in the data active means inhibition above about 50%, passing the limit was not always enough; inconclusive means no clear call, values can overlap the other calls; inactive means below about 31%
PKA-R1A activ = PKA-R1A complex activation. P00514+P68181. hit rate 0.083% among 340,000. activation, % at 11.4 µM. AID 504707. PKA-R1A dissociation, Cy5-IP20 fluorescence polarization; scaled: DMSO 0%, 113 µM cGMP 100%;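 active means percent activation above the mean of all tested compounds plus 3 SD, cut at about 19% in these data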;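 further: higher means more PKAc released from R1A so a rise in polarization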
DiI quencher = quenches DiI-HDL fluorescence, an SR-BI assay artifact | shares compounds with SR-BI DiI inh | cell-free DiI-HDL fluorescence quenching, 30 min | AC50, µM (titrated, usually from 35 µM) | AID 540326 | hit rate 20% among 470;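 active means quenching, a falling signal, with AC50 below a set limit tied to the top valid dose, actives reach about 32 µM in these data; inconclusive means no clear call, values can overlap the other calls; inactive means rising signal, and the rest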
Numbers stand for hits; 0 = inactive; ? = inconclusive; - = no result shown.

SMILES	PKA-R2B act	SR-BI DiI inh	SR-BI DiI-HDL act	Vif inh	PKA-R1A activ	DiI quencher
CC(=O)Nc1ccc(CN2C(=O)C(C)(C)ON=C2c2ccc(NC(C)=O)cc2)cc1	-	-	-	0	-	-
O=c1c2ccccc2nc2ccc(NCc3cccs3)nn12	0	0	0	0	0	-
CCOC(=O)CSc1c(-c2ccc(Cl)cc2)[nH]c2ccccc12	0	75	0	0	0	0
COc1ccc(NC(=O)c2cc(-c3ccc(OC)c(OC)c3)nc3ccccc23)c(OC)c1	0	94.7	0	0	0	-
CCOC(=O)c1cnc2c(-c3ccc(Cl)cc3)c(C)nn2c1N	0	0	0	0	0	-
COc1cccc(-c2c(C(=O)N/N=C(\C)COc3ccccc3)nnn2-c2nonc2N)c1	0	0	0	0	0	-
CN(Cc1ccccc1)C(=O)c1cccc(NC(=O)Cc2cccc(NC(=O)C3CCN(C(=O)C4CC4)CC3)c2)c1	0	0	0	0	0	-
COc1cccc(-c2csc(N3CCN(C(=S)Nc4cccc(C)c4)CC3)n2)c1	0	90	0	0	0	0
COCCNC(=O)COCc1cc(-c2ccc3c(c2)OCO3)on1	0	0	0	0	0	-
COc1ccc(Nc2ccnc3ccccc23)cc1	0	0	0	0	0	-
Cc1ccccc1NC(=O)Cc1nc(COC(=O)c2cccc(C)c2O)cs1	0	0	0	0	0	-
COc1ccc(C)c2sc(=NC(=O)c3ccc(C(C)=O)cc3)n(C)c12	0	-	-	0	0	-
CCc1cc2c(=O)c(-c3ccc4c(c3)OCCO4)coc2c(CN2CCCCC2C)c1O (centres undefined)	0	0	0	0	0	-
COc1ccc(/C=C2\SC(=S)N(CC3CCCO3)C2=O)cc1 (centres undefined)	0	0	0	0	0	-
COCCCN1C(=O)N(c2ccc(F)cc2)C(=O)C1CC(=O)Nc1ccc(OC)cc1 (centres undefined)	0	76	0	0	0	-
O=C(Nc1ccc(N2CCCCC2)c(Cl)c1)c1ccc(N2CCOCC2)c([N+](=O)[O-])c1	0	87.5	0	0	0	-
CC(C)(C)SCCNC(=O)c1ccc(Cl)c([N+](=O)[O-])c1	0	0	79	0	0	-
Cc1ccc(S(=O)(=O)NNC(=O)C(=O)NNS(=O)(=O)c2ccc(C)cc2)cc1	0	0	0	0	0	-
Cc1ccn(C(C)CC(=O)Nc2ccc(-c3ccno3)cc2)n1 (centres undefined)	0	0	0	0	0	-
COc1cc(C(=O)Nc2ccc(N(C)C)cc2)cc(OC)c1OC	0	0	0	-	0	-
CC(C)C(=O)N1CCc2cc(-c3csc(N)n3)ccc21	0	79	0	0	0	0
O=[N+]([O-])c1ccc(/C=N/NC2=NS(=O)(=O)c3ccccc32)cc1	0	0	0	0	0	-
CN(CC(=O)Nc1ccccc1Br)C(=O)CCCSc1nc2ccccc2[nH]1	0	0	0	0	0	-
COc1ccc(S(=O)(=O)NCc2ccc3c(c2)OCO3)cc1C	0	0	0	0	0	-
CC(=O)c1c(C)[nH]c(C(=O)OCc2nc3ccsc3c(=O)[nH]2)c1C	0	71	0	0	0	0
SMILES	PKA-R2B act	SR-BI DiI inh	SR-BI DiI-HDL act	Vif inh	PKA-R1A activ	DiI quencher
Cc1csc(NC(=O)CSc2ncnc3c2cnn3-c2ccccc2Cl)n1	0	0	0	73	0	-
COc1ccc(N2C(=O)C3C(C2=O)C3(c2ccccc2)c2ccccc2)cc1 (centres undefined)	0	0	0	0	0	0
CN1CCN(c2ccccc2NC(=O)c2ccc(-c3cccc([N+](=O)[O-])c3)o2)CC1	0	0	0	0	0	-
Cc1ccc(S(=O)(=O)NC(=O)Nc2ccc(OC(F)F)cc2)cc1	-	0	0	0	-	-
Cc1cccc2sc(NNC(=O)c3ccc(S(=O)(=O)N4CCCC(C)C4)cc3)nc12 (centres undefined)	0	128	0	0	0	-
Cc1ccc(S(=O)(=O)CCC(=O)N2CCN(c3ccc(Cl)cc3)CC2)cc1	0	0	0	0	0	-
COc1ccc2c(c1)-c1c(sn(-c3ccc(OC)c(OC)c3)c1=S)C(C)(C)N2	0	108	0	-	0	3.1µM
CC(=O)Nc1c(I)c(C(=O)N[C@H]2C(O)O[C@H](CO)[C@@H](O)[C@@H]2O)c(I)c(N(C)C(C)=O)c1I (some centres undefined)	0	0	0	0	0	0
O=C(NCc1cccc(C(F)(F)F)c1)c1ccc2nc([C@H]3C[C@H](O)[C@@H](CO)O3)[nH]c2c1	-	-	-	0	-	-
Cc1nc2c(cnn2-c2ccccc2Cl)c(=O)n1-c1ccc(N2CCC(C)CC2)cc1	0	72.4	0	0	0	0
CC1(C(=O)NS(=O)(=O)C2CC2)CCCN(C(=O)c2ccccc2OC(F)(F)F)C1 (centres undefined)	-	-	-	0	-	-
CCn1c(O)c(/C=C2\C=Nc3ccccc32)sc1=Nc1ccccc1	0	80	0	0	0	-
CCc1cc2c(=O)c(-c3ccc4c(c3)OCCO4)coc2cc1OS(C)(=O)=O	0	75	0	0	0	0
COc1cc(C(=S)N2CCCC2)ccc1OC(=O)c1ccc(Cl)cc1[N+](=O)[O-]	0	112	0	0	0	0
O=C(c1cn(-c2ccccc2)nc1-c1cccc([N+](=O)[O-])c1)N1CCCCC1	0	73	0	0	0	0
c1ccc(COn2c(-c3ccccc3)nc3c2CCc2nonc2-3)cc1	0	?	0	0	0	0
CC(=O)Nc1ccc(S(=O)(=O)N2CCC(C(=O)NCCC(=O)NCc3ccccc3)CC2)cc1	0	119	0	0	0	0
Cn1c(SCC(=O)N2CCCC2)nc2c(c1=O)SCC2	0	-	-	0	0	-
COc1ccc(CCC(=O)Nc2ccc(Cl)c(S(=O)(=O)N3CCCC3)c2)cc1	0	0	0	0	0	-
Cc1cc(C)cc(NC(=O)CCNS(=O)(=O)c2cc(Br)cnc2N)c1	0	0	0	0	0	-
COc1ccccc1N1C(=O)CCC1(C#N)c1ccccc1 (centres undefined)	0	0	0	69	0	-
Cc1ccccc1NC(=O)NCC1CCN(c2ccc(S(=O)(=O)N3CCOCC3)cc2)CC1	0	82	0	0	0	0
COc1ccc(C2/C=C\CN(S(=O)(=O)c3ccc(-c4ccccc4)cc3)CC(=O)N2Cc2ccc(F)cc2)cc1 (centres undefined)	0	81.2	0	0	0	0
CCOc1[nH]n(-c2ccc(Cl)cc2)c(=O)c1C=Nc1ccc(Cl)cc1	0	75	0	0	0	-
CC(C)(C)[C@H]1COC(=O)CCC/C=C/C[C@H](CC(=O)N(CCO)Cc2ccccc2)C(=O)N1	0	0	0	0	0	-

Screening results (PubChem BioAssay)
